# Measured values as given in ChEMBL document CHEMBL3870350, “Synthesis and application of β-carbolines as novel multi-functional anti-Alzheimer's disease agents” (Bioorg Med Chem Lett, 2017).
# Experiments:
# [1] = target: Amyloid-beta precursor protein (Homo sapiens) (UniProt P05067); experiment: Inhibition of human amyloid-beta (1 to 42 residues) oligomer at 1:1 protein to compound ratio after 2 hrs by ELISA; conditions: concentration not given here
# [2] = target: Amyloid-beta precursor protein (Homo sapiens) (UniProt P05067); experiment: Inhibition of human amyloid-beta (1 to 42 residues) fibril at 1:1 protein to compound ratio after 2 hrs by ELISA; conditions: concentration not given here
# [3] = Antioxidant activity assessed as inhibition of peroxyl radical-induced oxidation at 10 uM by ORAC assay; format: functional; set-up: scale not given: the % may be the effect or the level left
# [4] = Antioxidant activity assessed as DPPH radical scavenging activity at 10 uM; format: functional
# [5] = Antioxidant activity assessed as ABTS free radical scavenging activity at 10 uM; format: functional
# [6] = target: T1, Cholinesterase (Homo sapiens, UniProt P06276); experiment: Inhibition of BuChE (unknown origin) at 10 uM by spectrophotometric analysis based Ellman's assay
# Procedure, shortened: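 Ellman colorimetric assay of BuChE activity, with each compound tested at a single 10 μM concentration. […] Activity is reported as percent inhibition.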
# [7] = target: T1, Cholinesterase; experiment: Inhibition of BuChE (unknown origin) by spectrophotometric analysis based Ellman's assay
# Sequence of Amyloid-beta precursor protein (Homo sapiens) (P05067 whole entry, the tested form may be a part): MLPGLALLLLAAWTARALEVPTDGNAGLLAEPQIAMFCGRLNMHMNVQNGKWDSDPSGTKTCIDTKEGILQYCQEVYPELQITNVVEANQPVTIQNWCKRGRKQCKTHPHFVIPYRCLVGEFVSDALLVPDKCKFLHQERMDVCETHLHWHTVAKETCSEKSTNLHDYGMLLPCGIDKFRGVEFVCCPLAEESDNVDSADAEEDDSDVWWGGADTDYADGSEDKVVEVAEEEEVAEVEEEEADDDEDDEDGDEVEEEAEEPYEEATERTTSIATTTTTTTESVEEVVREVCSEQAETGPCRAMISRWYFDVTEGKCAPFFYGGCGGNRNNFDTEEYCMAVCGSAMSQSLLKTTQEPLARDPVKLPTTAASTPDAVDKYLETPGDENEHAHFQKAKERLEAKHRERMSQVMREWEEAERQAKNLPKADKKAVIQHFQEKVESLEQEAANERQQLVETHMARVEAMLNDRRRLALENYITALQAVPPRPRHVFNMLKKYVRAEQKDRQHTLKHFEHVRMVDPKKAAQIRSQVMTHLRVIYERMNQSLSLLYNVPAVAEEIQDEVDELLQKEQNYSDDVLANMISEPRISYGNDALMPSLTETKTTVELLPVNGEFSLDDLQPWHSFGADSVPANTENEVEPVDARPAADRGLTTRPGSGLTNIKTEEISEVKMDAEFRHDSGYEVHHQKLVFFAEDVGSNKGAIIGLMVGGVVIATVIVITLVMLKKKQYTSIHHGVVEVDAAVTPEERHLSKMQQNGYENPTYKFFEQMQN
# T1 sequence (P06276 whole entry): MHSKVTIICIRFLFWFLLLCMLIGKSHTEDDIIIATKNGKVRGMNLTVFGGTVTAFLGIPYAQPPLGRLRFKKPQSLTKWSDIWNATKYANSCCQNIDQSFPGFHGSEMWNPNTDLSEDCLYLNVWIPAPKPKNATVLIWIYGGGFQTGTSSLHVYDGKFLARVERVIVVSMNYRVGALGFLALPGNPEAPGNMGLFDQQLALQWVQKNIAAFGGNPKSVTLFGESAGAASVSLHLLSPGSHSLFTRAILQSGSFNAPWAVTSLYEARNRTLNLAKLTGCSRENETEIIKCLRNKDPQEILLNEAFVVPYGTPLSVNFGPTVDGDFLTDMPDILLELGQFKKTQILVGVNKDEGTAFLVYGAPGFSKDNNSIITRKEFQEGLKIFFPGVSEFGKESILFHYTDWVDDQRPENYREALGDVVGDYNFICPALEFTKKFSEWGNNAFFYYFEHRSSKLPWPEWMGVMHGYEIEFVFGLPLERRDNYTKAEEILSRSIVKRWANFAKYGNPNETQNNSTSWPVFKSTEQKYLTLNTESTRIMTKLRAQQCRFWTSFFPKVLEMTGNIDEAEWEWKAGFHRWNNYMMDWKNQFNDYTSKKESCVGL
Structure (SMILES),inhibition [1] [%],inhibition [2] [%],Activity [3] [%],Activity [4] [%],Activity [5] [%],inhibition [6] [%],IC50 [7] [µM]
Cc1ccc2[nH]c3c(-c4ccc(C(F)(F)F)cc4)nccc3c2c1,82,34,–,–,–,–,–
Cc1ccccc1-c1nccc2c1[nH]c1ccccc12,45,17,58,0,15,7,> 10
COc1ccc2[nH]c3c(-c4ccc(C)cc4)nccc3c2c1,63,10,28,-12,13,32,> 10
Cc1c(C)c2c(c(C)c1O)CCC(C)(C(=O)O)O2 (stereo not given),–,–,90,23,26,–,–
c1ccc2c(-c3nccc4c3[nH]c3ccccc34)cccc2c1,58,39,0,-6,14,95,0.22
COc1ccc2[nH]c3c(C(=O)c4ccc(F)cc4)nccc3c2c1,82,6,5,-4,5,1,> 10
c1ccc2c(c1)[nH]c1c(C3CCCCC3)nccc12,30,–,–,–,–,–,–
COc1ccc2[nH]c3c(-c4ccc(F)cc4)nccc3c2c1,–,12,41,-13,15,34,> 10
O=C1O[C@H]([C@@H](O)CO)C(O)=C1O,–,–,15,15,28,–,–
O=C(c1ccccc1)c1nccc2c1[nH]c1ccccc12,–,20,6,-3,6,11,> 10
COc1ccc2[nH]c3c(-c4ccccc4)nccc3c2c1,58,19,35,-6,16,64,4.48
O=C(c1ccc(C(F)(F)F)cc1)c1nccc2c1[nH]c1ccccc12,–,11,-10,-1,7,69,1.29
c1ccc(-c2nccc3c2[nH]c2ccccc23)cc1,79,-4,10,-7,12,46,> 10
Cc1ccc2[nH]c3c(-c4ccccc4)nccc3c2c1,6,-7,10,2,10,54,3.06
COc1ccc2[nH]c3c(C(=O)c4ccc(C(F)(F)F)cc4)nccc3c2c1,84,-5,5,2,3,46,1.42
Fc1ccc(-c2nccc3c2[nH]c2ccccc23)cc1,22,37,54,-3,22,79,4.27
